Data from ChEMBL document CHEMBL1130354, “Bicyclo[2.2.1]heptane and 6,6-dimethylbicyclo[3.1.1]heptane derivatives: orally active, potent, and selective prostaglandin D2 receptor antagonists” (J Med Chem, 1997).

Columns and labels:
Cavia porcellus [1] = species: Cavia porcellus; test: Effect on PGD2-induced increase in vascular permeability in conjunctiva of normal guinea pigs; type: functional
Outline: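 Normal guinea pigs; conjunctival microvascular permeability increase induced by topical 0.1% PGD2; dose producing 50% inhibition derived from dose–response data, n = 3–10 animals per point.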

[2] = target: T1, Prostaglandin D2 receptor (Homo sapiens, UniProt Q13258); test: Inhibition of [3H]PGD-2 specific binding to Prostaglandin D2 receptor from human platelet membranes
T1 sequence (Q13258 whole entry): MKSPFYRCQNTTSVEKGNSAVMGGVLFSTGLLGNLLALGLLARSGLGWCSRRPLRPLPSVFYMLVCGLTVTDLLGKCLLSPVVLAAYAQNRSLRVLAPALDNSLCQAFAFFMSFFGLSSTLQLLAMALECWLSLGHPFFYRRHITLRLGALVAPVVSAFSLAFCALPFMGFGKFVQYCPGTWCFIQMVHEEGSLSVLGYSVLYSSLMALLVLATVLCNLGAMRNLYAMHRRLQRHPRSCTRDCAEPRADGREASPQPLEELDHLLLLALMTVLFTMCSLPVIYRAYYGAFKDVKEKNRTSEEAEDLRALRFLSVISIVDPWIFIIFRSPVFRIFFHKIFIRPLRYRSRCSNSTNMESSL
Outline: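 Human platelet membranes incubated 60 min at 4 °C with 5 nM [3H]PGD2 and graded test compound concentrations; inhibition of specific binding measured, IC50 derived.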

Cavia porcellus [3] = species: Cavia porcellus; test: Dose required to inhibit 50% of antigen-induced increase in intranasal pressure; type: functional; settings: po
Outline: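 Oral dosing of actively sensitized guinea pigs 1 h before antigen challenge; rise in intranasal pressure recorded; dose giving 50% inhibition taken from dose–response data, n = 5–10 animals per point.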

Cavia porcellus [4] = test: Inhibition of antigen-induced increase in intranasal pressure in actively sensitized guinea pigs at 1 mg/kg (iv); type: functional
Outline: (§1)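 Actively sensitized guinea pigs; compound given iv 10 min before antigen challenge; antigen-induced rise in intranasal pressure measured, percent inhibition reported as mean ± SEM, n = 5–10/group; Student's t-test versus control.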

Cavia porcellus [5] = test: Inhibition of increase in specific airway resistance by antigen inhalation in conscious guinea pigs (10 mg/kg); type: functional
Outline: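 Conscious guinea pigs given compound po 1 h before antigen inhalation; increase in specific airway resistance measured; percent inhibition as mean ± SEM, n = 4–11 animals/group; Student's t-test versus control.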

[6] = target: T1, Prostaglandin D2 receptor; test: Inhibition of cAMP formation evoked by the prostaglandin D2 receptor in human platelets; type: functional
Outline: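 Human platelets preincubated 10 min at 37 °C with graded compound concentrations in presence of IBMX, then stimulated 2 min with 0.1 μM PGD2; inhibition of cAMP formation measured, IC50 derived.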

Thromboxane A2 receptor = target: T2, Thromboxane A2 receptor (Homo sapiens, UniProt P21731); test: Inhibition of [3H]- (+)-S-145 specific binding to human platelet membranes in TXA2 receptor (TP) assay
T2 sequence (P21731 whole entry): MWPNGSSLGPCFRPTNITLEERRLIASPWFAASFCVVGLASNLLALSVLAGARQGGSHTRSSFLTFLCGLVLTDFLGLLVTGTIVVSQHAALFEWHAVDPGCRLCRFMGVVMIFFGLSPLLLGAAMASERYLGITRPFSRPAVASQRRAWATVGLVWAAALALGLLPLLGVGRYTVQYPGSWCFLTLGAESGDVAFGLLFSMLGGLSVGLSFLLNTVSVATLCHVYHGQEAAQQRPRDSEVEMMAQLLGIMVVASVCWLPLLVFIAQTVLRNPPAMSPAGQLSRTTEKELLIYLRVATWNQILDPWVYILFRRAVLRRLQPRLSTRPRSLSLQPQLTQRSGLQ
Outline: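 Membranes from human platelets incubated 60 min at room temperature with 2 nM [3H](+)-S-145 plus graded compound concentrations; specific binding inhibition gives IC50.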

Cavia porcellus [7] = species: Cavia porcellus; test: Effect on antigen-induced increase in vascular permeability in conjunctiva of guinea pig which actively sensitized with ovalbumin; type: functional
Outline: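 Guinea pigs actively sensitized with ovalbumin, challenged conjunctivally with antigen; increase in conjunctival microvascular permeability measured; ED50 from dose–response data, n = 3–10 animals per point.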

Prostacyclin receptor = Prostacyclin receptor (Homo sapiens, UniProt P43119); test: Inhibition of cAMP formation by carbacyclin in Prostaglandin I2 receptor (IP) assay; type: functional
Prostacyclin receptor, sequence (P43119 whole entry): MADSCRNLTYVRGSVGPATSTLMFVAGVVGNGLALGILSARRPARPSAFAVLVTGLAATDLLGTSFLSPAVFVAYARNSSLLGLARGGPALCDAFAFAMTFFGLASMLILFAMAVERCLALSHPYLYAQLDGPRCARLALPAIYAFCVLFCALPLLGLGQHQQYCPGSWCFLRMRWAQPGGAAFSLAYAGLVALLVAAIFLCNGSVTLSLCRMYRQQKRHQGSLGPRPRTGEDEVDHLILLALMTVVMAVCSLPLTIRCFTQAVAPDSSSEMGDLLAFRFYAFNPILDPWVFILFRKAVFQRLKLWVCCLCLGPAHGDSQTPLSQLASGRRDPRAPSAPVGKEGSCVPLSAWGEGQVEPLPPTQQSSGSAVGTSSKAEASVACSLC
Outline: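 Platelets (human) preincubated 10 min at 37 °C with graded compound levels plus IBMX, then exposed 2 min to 0.1 μM carbacyclin; cAMP formation inhibition read out; IC50 is mean of two or three measurements.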

Cavia porcellus [8] = test: Inhibition of antigen-induced increase in intranasal pressure in actively sensitized guinea pigs at 3 mg/kg (iv); type: functional; outline: as §1

Compound: CC1(C)[C@H]2C[C@H](C/C=C\CCCC(=O)O)[C@@H](NC(=O)c3ccsc3)[C@@H]1C2
- ED50 (Cavia porcellus [1]): 3.5 mg/kg
- IC50 [2]: 1600 nM
- ED50 (Cavia porcellus [3]): 5.1 mg/kg
- inhibition in vivo at 1 mg/kg (Cavia porcellus [4]): 77%
- Inhibition (Cavia porcellus [5]): 15%
- IC50 [6]: 38 nM
- IC50 (Thromboxane A2 receptor): 2100 nM
- ED50 (Cavia porcellus [7]): 9.5 mg/kg
- IC50 (Prostacyclin receptor): > 10000 nM

Compound: O=C(O)CCC/C=C\C[C@@H]1[C@H]2CC[C@H](C2)[C@H]1NS(=O)(=O)c1ccc2oc3cc([N+](=O)[O-])ccc3c2c1
- IC50 [2]: 1100 nM
- IC50 [6]: 250 nM
- IC50 (Prostacyclin receptor): 4500 nM

Compound: CC1(C)[C@H]2C[C@H](C/C=C\CCCC(=O)O)[C@@H](NS(=O)(=O)c3ccc(/N=N/c4ccccc4)cc3)[C@@H]1C2
- IC50 [2]: 1300 nM
- IC50 [6]: > 1000 nM
- IC50 (Thromboxane A2 receptor): 740 nM
- IC50 (Prostacyclin receptor): 3400 nM

Compound: O=C(O)CCC/C=C\C[C@@H]1[C@H]2CC[C@H](C2)[C@H]1NS(=O)(=O)c1ccc2ccccc2c1
- IC50 [2]: 1200 nM
- inhibition in vivo at 1 mg/kg (Cavia porcellus [4]): 54%
- IC50 [6]: 420 nM
- IC50 (Thromboxane A2 receptor): 670 nM
- IC50 (Prostacyclin receptor): 8900 nM

Compound: O=C(O)CCC/C=C\C[C@@H]1[C@H]2CC[C@H](C2)[C@H]1NS(=O)(=O)c1ccc(/N=N/c2ccccc2)cc1
- IC50 [2]: 27 nM
- IC50 [6]: 320 nM
- IC50 (Thromboxane A2 receptor): 1300 nM
- IC50 (Prostacyclin receptor): > 10000 nM

Compound: O=C(O)CCC/C=C\C[C@H]1[C@@H]2CC[C@@H](C2)[C@@H]1NS(=O)(=O)c1ccc2ccccc2c1
- IC50 [2]: 4900 nM
- inhibition in vivo at 1 mg/kg (Cavia porcellus [4]): 6%
- IC50 [6]: > 1000 nM
- IC50 (Thromboxane A2 receptor): 0.13 nM
- IC50 (Prostacyclin receptor): 3300 nM

Compound: O=C(O)CCC/C=C\C[C@@H]1[C@H]2CC[C@H](C2)[C@H]1NS(=O)(=O)c1ccc(Oc2ccccc2)cc1
- IC50 [2]: 720 nM
- inhibition in vivo at 1 mg/kg (Cavia porcellus [4]): 25%
- IC50 [6]: 780 nM
- IC50 (Thromboxane A2 receptor): 1300 nM
- IC50 (Prostacyclin receptor): > 10000 nM

Compound: CC1(C)[C@H]2C[C@H](C/C=C\CCCC(=O)O)[C@@H](NC(=O)c3ccc(/N=N/c4ccccc4)cc3)[C@@H]1C2
- IC50 [2]: 540 nM
- IC50 [6]: 380 nM
- IC50 (Thromboxane A2 receptor): 150 nM
- IC50 (Prostacyclin receptor): > 10000 nM

Compound: CC1(C)[C@H]2C[C@H](C/C=C\CCCC(=O)O)[C@@H](NC(=O)c3ccccc3)[C@@H]1C2
- IC50 [2]: 5200 nM
- IC50 [6]: 360 nM
- IC50 (Thromboxane A2 receptor): 810 nM
- IC50 (Prostacyclin receptor): > 10000 nM

Compound: O=C(O)CCC/C=C\C[C@@H]1[C@H]2CC[C@H](C2)[C@H]1NS(=O)(=O)c1ccc(-c2ccccc2)cc1
- inhibition in vivo at 3 mg/kg (Cavia porcellus [8]): 39%
- IC50 [2]: 600 nM
- IC50 [6]: 450 nM
- IC50 (Thromboxane A2 receptor): 1100 nM
- IC50 (Prostacyclin receptor): 5000 nM

Compound: O=C(O)CCC/C=C\C[C@@H]1[C@H]2CC[C@H](C2)[C@H]1NS(=O)(=O)c1ccc(C#Cc2ccccc2)cc1
- IC50 [2]: 8.6 nM
- inhibition in vivo at 1 mg/kg (Cavia porcellus [4]): 25%
- IC50 [6]: 250 nM
- IC50 (Thromboxane A2 receptor): 280 nM
- IC50 (Prostacyclin receptor): > 10000 nM

Compound: CC1(C)[C@H]2C[C@H](C/C=C\CCCC(=O)O)[C@@H](NS(=O)(=O)c3ccc4oc5ccccc5c4c3)[C@@H]1C2
- IC50 [2]: 780 nM
- IC50 [6]: > 1000 nM
- IC50 (Thromboxane A2 receptor): 240 nM
- IC50 (Prostacyclin receptor): > 10000 nM
